Test results reported in ChEMBL document CHEMBL1133895, “1,4-Disubstituted imidazoles are potential antibacterial agents functioning as inhibitors of enoyl acyl carrier protein reductase (FabI)” (Bioorg Med Chem Lett, 2001).
pIC50: −log10 of the molar value. ≈ marks a conversion by molar mass, not a printed value.

Legend:
[1] = biological target: T1, Enoyl-[acyl-carrier-protein] reductase [NADH] FabI (Escherichia coli K-12, UniProt P0AEK4); experiment: Evaluated for inhibition of enoyl acyl carrier protein reductase (FabI) in Escherichia coli.
T1 sequence (P0AEK4 whole entry): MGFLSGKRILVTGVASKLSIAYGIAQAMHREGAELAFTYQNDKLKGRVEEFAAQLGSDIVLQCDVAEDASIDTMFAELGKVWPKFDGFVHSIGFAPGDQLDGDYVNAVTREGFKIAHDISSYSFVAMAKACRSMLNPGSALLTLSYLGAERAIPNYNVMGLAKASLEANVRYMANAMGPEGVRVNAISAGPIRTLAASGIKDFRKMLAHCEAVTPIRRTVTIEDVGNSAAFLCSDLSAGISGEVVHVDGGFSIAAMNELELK

[2] = biological target: T2, Enoyl-[acyl-carrier-protein] reductase [NADPH] FabI (Staphylococcus aureus, UniProt Q6GI75); experiment: Evaluated for inhibition of enoyl acyl carrier protein reductase (FabI) in Staphylococcus aureus.
T2 sequence (Q6GI75 whole entry): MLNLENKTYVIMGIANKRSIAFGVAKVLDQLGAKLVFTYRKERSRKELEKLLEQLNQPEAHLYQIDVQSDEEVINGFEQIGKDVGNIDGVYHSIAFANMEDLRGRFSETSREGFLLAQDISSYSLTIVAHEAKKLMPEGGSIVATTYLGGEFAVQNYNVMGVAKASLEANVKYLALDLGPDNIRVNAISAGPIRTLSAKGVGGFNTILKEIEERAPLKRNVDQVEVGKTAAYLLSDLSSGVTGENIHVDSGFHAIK

Moraxella catarrhalis = experiment: Antibacterial activity against Moraxella catarrhalis 1502; type: functional
Staphylococcus aureus = experiment: Antibacterial activity against Staphylococcus aureus Oxford.; type: functional
[3] = biological target: T2, Enoyl-[acyl-carrier-protein] reductase [NADPH] FabI; experiment: Evaluated for inhibition of enoyl acyl carrier protein reductase (FabI) of Staphylococcus aureus in the presence of NADH using crotonoyl CoA as substrate
[4] = biological target: T1, Enoyl-[acyl-carrier-protein] reductase [NADH] FabI; experiment: Evaluated for inhibition of enoyl acyl carrier protein reductase (FabI) of Escherichia coli in the presence of NADH using crotonoyl CoA as substrate
Summary of the method: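 Cloned, overexpressed, purified E. coli FabI (usually 60 nM) in 100 mM NaADA pH 6.5, 4% glycerol, 0.25 mM crotonoyl CoA, 50 µM NADH; inhibitor typically 0.01-10 µM. NADH consumption followed at 340 nm, 20 min, 30 °C; initial velocities from tangent at t = 0 of exponential fit; IC50 from 4-parameter fit, mean ± SD of duplicates.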

Structure (SMILES) | pIC50 [1] | pIC50 [2] | MIC (Moraxella catarrhalis) [µg/mL] | MIC (Staphylococcus aureus) [µg/mL] | pIC50 [3] | pIC50 [4]
COc1ccc(-c2c[nH]c(Cc3ccc(C)cc3)n2)cc1 | < 4.00 | 4.18 | – | – | – | –
Cc1ccc(Cn2cnc(-c3cccc(Cl)c3Cl)c2)cc1 | – | < 5.00 | – | – | – | –
c1ccc(-c2ccc(Cn3cnc(-c4ccsc4)c3)cc2)cc1 | 5.93 | 5.12 | – | – | – | –
COc1ccc(-c2cn(Cc3ccccc3)cn2)cc1 | 5.28 | 5.95 | 64 (≈ 242 µM) | 64 (≈ 242 µM) | – | –
c1ccc(C[C@@H]2COC(c3ccsc3)=N2)cc1 | < 4.00 | < 4.00 | – | – | – | –
O=C(O)c1cccc(Cn2cnc(-c3ccsc3)c2)c1 | < 4.00 | < 4.00 | – | – | – | –
c1ccc(C[C@H]2COC(c3ccsc3)=N2)cc1 | < 4.00 | < 4.00 | – | – | – | –
Cc1ccc(Cn2cnc(-c3ccsc3)c2)cc1 | 5.19 | 6.60 | 32 (≈ 126 µM) | 8 (≈ 31.5 µM) | – | –
COc1ccc(-c2cn(Cc3ccc(C)cc3)cn2)cc1 | 5.41 | 6.44 | 32 (≈ 115 µM) | 8 (≈ 28.7 µM) | – | –
Oc1cc(Cl)ccc1Oc1ccc(Cl)cc1Cl [TRICLOSAN] | – | – | 0.06 (≈ 0.207 µM) | 0.03 (≈ 0.104 µM) | – | –

The next lines start with the values.

pIC50 [1] | pIC50 [2] | MIC (Moraxella catarrhalis) [µg/mL] | MIC (Staphylococcus aureus) [µg/mL] | pIC50 [3] | pIC50 [4] | Structure (SMILES)
4.55 | 5.39 | – | – | – | – | COc1ccc(-c2cn(Cc3ccc(C(F)(F)F)cc3)cn2)cc1
< 4.00 | 4.29 | – | – | – | – | Cc1ccc(Cc2nc(-c3ccsc3)no2)cc1
< 4.00 | < 4.00 | – | – | – | – | Cc1ccc(Cc2coc(-c3ccsc3)n2)cc1
4.18 | 4.44 | – | – | – | – | Cc1ccccc1Cn1cnc(-c2ccsc2)c1
– | < 4.00 | – | – | – | – | Cn1cnc(-c2ccsc2)c1
4.57 | 4.83 | – | – | – | – | O=[N+]([O-])c1cccc(Cn2cnc(-c3ccsc3)c2)c1
< 4.00 | 4.29 | – | – | – | – | Cc1ccc(Cc2noc(-c3ccsc3)n2)cc1
5.29 | 5.69 | > 64 | > 64 | – | – | Nc1ccc(Cn2cnc(-c3ccsc3)c2)cc1
– | < 4.00 | – | – | – | – | FC(F)(F)c1ccc(-c2cn(Cc3ccccc3)cn2)cc1
4.91 | 5.37 | 32 (≈ 126 µM) | > 64 | – | – | Cc1cccc(Cn2cnc(-c3ccsc3)c2)c1
5.03 | 5.72 | 64 (≈ 237 µM) | 16 (≈ 59.2 µM) | – | – | COc1ccc(Cn2cnc(-c3ccsc3)c2)cc1
– | – | – | 128 (≈ 503 µM) | 5.91 | 4.86 | Cc1ccc(Cn2cnc(-c3cccs3)c2)cc1
